Source: ChEMBL document CHEMBL1154269, “Isolation and structural elucidation of euryjanicins B-D, proline-containing cycloheptapeptides from the Caribbean marine sponge Prosuberites laughlini” (2009)
The source made the active and inactive calls. The rule behind the calls is not given here. Where a SMILES comes first, the peptide text is derived from it.

What was measured:
[1] = tested on: Respiratory syncytial virus; assay: Antiviral activity against RSV A; assay type: functional, organism-based
Influenza B virus = assay: Antiviral activity against Influenza B; assay type: functional, organism-based
UO-31 = assay: Cytotoxicity against human UO31 cells assessed as viable cells at 10 uM after 48 hrs by sulforhodamine B assay; assay type: functional; conditions: UO-31, 48 h, read-out: Activity
Method in brief: (§1)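 Tested at a single high dose of 10−5 M across the full NCI 60 human cancer cell line panel. Read-out is percent growth of treated cells.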

Plasmodium falciparum = assay: Antimalarial activity against Plasmodium falciparum W2 clone after 48 hrs by fluorescence microplate reader assay; assay type: functional, organism-based
Influenza A virus = assay: Antiviral activity against Influenza A H5N1; assay type: functional, organism-based
West Nile virus = assay: Antiviral activity against WNV; assay type: functional, organism-based
Hepatitis B virus = assay: Antiviral activity against HBV; assay type: functional, organism-based
[2] = tested on: Mycobacterium tuberculosis; assay: Antituberculosis activity against Mycobacterium tuberculosis […] by alamar blue assay; assay type: functional, organism-based
Microglia = assay: Antiinflammatory activity in LPS-stimulated rat neonatal microglia assessed as inhibition of PMA-stimulated superoxide anion production; assay type: functional
Human alphaherpesvirus 2 = assay: Antiviral activity against HSV2; assay type: functional, organism-based
LOX IMVI = assay: Cytotoxicity against human LOXIMVI cells assessed as viable cells at 10 uM after 48 hrs by sulforhodamine B assay; assay type: functional; conditions: read-out: Activity; method in brief: as §1
IGROV-1 = assay: Cytotoxicity against human IGROV1 cells assessed as viable cells at 10 uM after 48 hrs by sulforhodamine B assay; assay type: functional; conditions: IGROV-1, 48 h, read-out: Activity; method in brief: as §1
Rift Valley fever virus = assay: Antiviral activity against Rift Valley fever virus; assay type: functional, organism-based
NCI-H522 = assay: Cytotoxicity against human NCI-H522 cells assessed as cell viability at 10 uM after 48 hrs by sulforhodamine B assay; assay type: functional; conditions: NCI-H522, 48 h, read-out: Activity; method in brief: as §1
Human alphaherpesvirus 1 = assay: Antiviral activity against HSV1; assay type: functional, organism-based

Structure (SMILES)	Activity [1]	Activity (Influenza B virus)	viability at 10 µM (UO-31) [%]	Activity (Plasmodium falciparum)	Activity (Influenza A virus)	Activity (West Nile virus)	Activity (Hepatitis B virus)	Activity [2]	Activity (Microglia)	Activity (Human alphaherpesvirus 2)	viability at 10 µM (LOX IMVI) [%]	viability at 10 µM (IGROV-1) [%]	Activity (Rift Valley fever virus)	viability at 10 µM (NCI-H522) [%]	Activity (Human alphaherpesvirus 1)
CC[C@@H](C)[C@@H]1NC(=O)[C@@H]2CCCN2C(=O)[C@H](Cc2ccccc2)NC(=O)[C@H](CC(C)C)NC(=O)[C@@H]2CCCN2C(=O)[C@H]([C@H](C)CC)NC(=O)[C@H](CO)NC1=O [EURYJANICIN C]	inactive	inactive	83.4	inactive	inactive	inactive	inactive	inactive	inactive	inactive	88	100	inactive	95.1	inactive
CC(C)[C@@H]1NC(=O)[C@H](Cc2ccccc2)NC(=O)[C@@H]2CCCN2C(=O)[C@H]([C@@H](C)O)NC(=O)[C@H](C)NC(=O)[C@@H]2CCCN2C(=O)[C@@H]2CCCN2C1=O [EURYJANICIN B] (cyclo(ATPFVPP))	inactive	inactive	76.3	inactive	inactive	inactive	inactive	inactive	inactive	inactive	88.6	91.3	inactive	83.9	inactive
CC[C@@H](C)[C@@H]1NC(=O)[C@@H]2CCCN2C(=O)[C@H](CO)NC(=O)[C@H](Cc2ccccc2)NC(=O)[C@H]([C@H](C)CC)NC(=O)[C@@H]2CCCN2C(=O)[C@H](Cc2ccccc2)NC1=O [EURYJANICIN D]	inactive	inactive	82.7	inactive	inactive	inactive	inactive	inactive	inactive	inactive	87.6	100	inactive	94.6	inactive
CC[C@H](C)[C@@H]1NC(=O)[C@H]([C@@H](C)CC)NC(=O)[C@H]([C@@H](C)CC)NC(=O)[C@@H]2CCCN2C(=O)[C@H]([C@H](C)O)NC(=O)[C@@H]2CCCN2C(=O)[C@@H]2CCCN2C(=O)[C@H](CC(C)C)NC1=O [DOMINICIN]	inactive	inactive	32.8	inactive	inactive	inactive	inactive	inactive	inactive	inactive	100	100	inactive	100	inactive
